Reference: ChEMBL document CHEMBL1152619, “Synthesis and structure-activity relationships of dehydroaltenusin derivatives as selective DNA polymerase alpha inhibitors” (Bioorg Med Chem, 2009)
The source made the active and inactive calls. No cut-off for these calls is given here.

Key:
[1] = Inhibition of calf thymus DNA polymerase alpha by [3H]dTTP incorporation assay; parameters: species or system Bos taurus
Method in brief: (§1)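 Enzymes: pol α immunoaffinity-purified from calf thymus; pol β purified from a recombinant rat pol β expression plasmid. Template-primer was poly(dA)/oligo(dT)12–18 (A/T = 2/1) with [³H]-dTTP as substrate. Inhibitor–enzyme premix was added to standard reaction mixture and incubated for 60 min at 37 °C. Remaining activity was expressed relative to the no-inhibitor control (100%).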

DNA polymerase beta = DNA polymerase beta (Rattus norvegicus, UniProt P06766); assay: Inhibition of rat DNA polymerase beta by [3H]dTTP incorporation assay; method in brief: as §1
[2] = Selectivity index, ratio of IC50 for rat DNA polymerase beta to IC50 for calf thymus DNA polymerase alpha
Bos taurus = species: Bos taurus; assay: Inhibition of calf thymus DNA polymerase alpha assessed as complete inhibition of enzyme activity at 4 uM by [3H]dTTP incorporation assay
[3] = target: Myosin light chain kinase, smooth muscle (Homo sapiens, UniProt Q15746); assay: Inhibition of MLCK
Chain of Myosin light chain kinase, smooth muscle (Q15746 whole entry): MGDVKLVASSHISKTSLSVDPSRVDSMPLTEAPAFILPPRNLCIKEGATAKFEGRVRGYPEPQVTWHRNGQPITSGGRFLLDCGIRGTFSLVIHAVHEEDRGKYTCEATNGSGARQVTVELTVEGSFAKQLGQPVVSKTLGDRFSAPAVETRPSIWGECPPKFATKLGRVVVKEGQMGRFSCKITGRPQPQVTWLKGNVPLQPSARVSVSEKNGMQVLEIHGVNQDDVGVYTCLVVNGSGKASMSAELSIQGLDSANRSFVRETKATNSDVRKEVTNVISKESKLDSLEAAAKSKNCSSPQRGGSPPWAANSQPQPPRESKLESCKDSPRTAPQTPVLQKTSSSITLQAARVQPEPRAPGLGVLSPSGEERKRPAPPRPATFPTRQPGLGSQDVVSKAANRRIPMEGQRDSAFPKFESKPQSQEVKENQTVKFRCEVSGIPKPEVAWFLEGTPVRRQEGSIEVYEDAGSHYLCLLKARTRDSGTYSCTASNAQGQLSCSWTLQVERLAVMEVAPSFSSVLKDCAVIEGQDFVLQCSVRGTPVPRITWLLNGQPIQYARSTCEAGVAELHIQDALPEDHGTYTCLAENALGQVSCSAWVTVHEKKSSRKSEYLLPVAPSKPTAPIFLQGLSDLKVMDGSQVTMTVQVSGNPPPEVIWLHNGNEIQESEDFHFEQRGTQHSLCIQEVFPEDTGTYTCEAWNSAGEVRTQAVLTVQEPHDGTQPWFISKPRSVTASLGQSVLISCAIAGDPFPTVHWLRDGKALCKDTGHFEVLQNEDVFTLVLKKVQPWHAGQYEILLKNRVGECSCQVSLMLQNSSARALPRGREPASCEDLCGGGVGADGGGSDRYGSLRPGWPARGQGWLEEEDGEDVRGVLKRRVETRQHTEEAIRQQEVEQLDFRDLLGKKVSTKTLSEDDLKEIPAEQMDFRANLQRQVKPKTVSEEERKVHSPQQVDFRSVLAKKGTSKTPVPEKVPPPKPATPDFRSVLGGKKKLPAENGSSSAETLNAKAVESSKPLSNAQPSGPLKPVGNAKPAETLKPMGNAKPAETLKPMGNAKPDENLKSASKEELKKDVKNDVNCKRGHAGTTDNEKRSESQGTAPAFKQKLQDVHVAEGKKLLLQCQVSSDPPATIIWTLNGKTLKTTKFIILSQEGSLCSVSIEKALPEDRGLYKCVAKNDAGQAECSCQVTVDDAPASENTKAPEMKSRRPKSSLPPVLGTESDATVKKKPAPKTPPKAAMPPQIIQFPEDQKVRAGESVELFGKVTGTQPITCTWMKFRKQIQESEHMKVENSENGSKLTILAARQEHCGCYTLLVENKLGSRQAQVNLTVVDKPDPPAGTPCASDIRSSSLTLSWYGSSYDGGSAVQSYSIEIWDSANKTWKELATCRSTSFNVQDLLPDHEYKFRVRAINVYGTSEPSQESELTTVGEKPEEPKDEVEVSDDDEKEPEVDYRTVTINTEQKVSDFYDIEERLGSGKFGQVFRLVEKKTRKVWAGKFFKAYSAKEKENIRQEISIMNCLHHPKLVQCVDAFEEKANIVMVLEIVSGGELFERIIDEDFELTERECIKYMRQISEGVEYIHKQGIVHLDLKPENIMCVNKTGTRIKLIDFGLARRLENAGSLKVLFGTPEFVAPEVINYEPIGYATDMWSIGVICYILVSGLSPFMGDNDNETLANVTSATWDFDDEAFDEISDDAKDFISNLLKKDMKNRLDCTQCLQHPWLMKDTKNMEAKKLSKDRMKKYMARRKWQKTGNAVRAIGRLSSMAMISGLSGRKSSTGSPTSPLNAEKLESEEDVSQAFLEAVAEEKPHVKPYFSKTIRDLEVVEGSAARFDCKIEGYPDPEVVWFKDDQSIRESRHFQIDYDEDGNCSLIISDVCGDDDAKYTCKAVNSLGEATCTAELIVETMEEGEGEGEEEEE

IC50 ([1]; read-out: IC50) [µM] | IC50 [1] | IC50 (DNA polymerase beta) [µM] | Ratio IC50 [2] | Activity (Bos taurus) | IC50 [3] [µM] | SMILES
> 200 | – | – | – | – | – | COc1cc(O)c2c(c1)C1=CC(=O)C=CC1(C)OC2=O (stereo not given)
> 200 | – | – | – | – | – | CC12C=CC(=O)C=C1c1cccc(O)c1C(=O)O2 (stereo not given)
0.89 | Dose-dependent effect | 126 | 142 | – | – | CC12C=C(O)C(=O)C=C1c1cc(O)cc(O)c1C(=O)O2 (stereo not given) [DESMETHYLDEHYDROALTENUSIN]
0.09 | Dose-dependent effect | 24 | 267 | – | – | CCCCCCOc1cc(O)c2c(c1)C1=CC(=O)C(O)=CC1(C)OC2=O (stereo not given)
0.68 | Dose-dependent effect | 64 | 94.1 | Active | 0.69 | COc1cc(O)c2c(c1)C1=CC(=O)C(O)=CC1(C)OC2=O (stereo not given) [DEHYDROALTENUSIN]
0.18 | Dose-dependent effect | 35 | 194 | – | – | CCCOc1cc(O)c2c(c1)C1=CC(=O)C(O)=CC1(C)OC2=O (stereo not given)
0.06 | Dose-dependent effect | 11 | 183 | – | – | CCCCCCCCCCCCOc1cc(O)c2c(c1)C1=CC(=O)C(O)=CC1(C)OC2=O (stereo not given)

SMILES | IC50 ([1]; read-out: IC50) [µM] | IC50 [1] | IC50 (DNA polymerase beta) [µM] | Ratio IC50 [2] | Activity (Bos taurus) | IC50 [3] [µM]
COc1cc(O)c2c(=O)oc3cc(O)c(O)cc3c2c1 | > 200 | – | – | – | – | –
COc1cc(O)c2c(=O)oc3cc(OCc4ccccc4)c(OCc4ccccc4)cc3c2c1 | > 200 | – | – | – | – | –
CC12C=C(O)C(=O)C=C1c1cccc(O)c1C(=O)O2 (stereo not given) | 0.24 | Dose-dependent effect | 89 | 371 | – | –
